Source: ChEMBL document CHEMBL4376873, “Systematic Investigation of Lipophilicity Modulation by Aliphatic Fluorination Motifs” (J Med Chem, 2020)

Tests used:
[1] = Lipophilicity, logP of the compound by 19F NMR-based method; conditions: octanol/water
[2] = Intrinsic clearance in rat hepatocytes assessed per million cells; type: ADME, cell-based, Hepatocyte; conditions: read-out: CLH
Procedure, shortened: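 Isolated rat hepatocytes diluted to 1x10⁶ cells/mL, compound added from DMSO stock; metabolism rate expressed as μL/min/10⁶ cells.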

[3] = Lipophilicity, logD of the compound at 7.4 by the shake flask method; type: physicochemical; conditions: octanol/water, pH 7.4
Procedure, shortened: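 Shake-flask partitioning at pH 7.4 (routine AstraZeneca method); concentrations determined by UV detection.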

[4] = Solubility of compound in aqueous phosphate buffer at pH 7.4 after 24 hrs at 25 degC; type: physicochemical
[5] = Intrinsic clearance in human liver microsomes; type: ADME, Microsome; conditions: read-out: CLH
Procedure, shortened: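 Metabolic turnover rate in human microsomes, compound added from DMSO stock; reported in μL/min/mg.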

[6] = Fraction unbound in 10% human plasma by equilibrium dialysis; type: ADME, cell-free
Procedure, shortened: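 Equilibrium dialysis in 10% human plasma, compound added from DMSO stock; fraction unbound determined.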

[7] = biological target: Voltage-gated inwardly rectifying potassium channel KCNH2 (Homo sapiens, UniProt Q12809); test: Inhibition of human ERG assessed as reduction in channel tail current by plate-based planar patch clamp assay
Sequence of Voltage-gated inwardly rectifying potassium channel KCNH2 (Q12809 whole entry): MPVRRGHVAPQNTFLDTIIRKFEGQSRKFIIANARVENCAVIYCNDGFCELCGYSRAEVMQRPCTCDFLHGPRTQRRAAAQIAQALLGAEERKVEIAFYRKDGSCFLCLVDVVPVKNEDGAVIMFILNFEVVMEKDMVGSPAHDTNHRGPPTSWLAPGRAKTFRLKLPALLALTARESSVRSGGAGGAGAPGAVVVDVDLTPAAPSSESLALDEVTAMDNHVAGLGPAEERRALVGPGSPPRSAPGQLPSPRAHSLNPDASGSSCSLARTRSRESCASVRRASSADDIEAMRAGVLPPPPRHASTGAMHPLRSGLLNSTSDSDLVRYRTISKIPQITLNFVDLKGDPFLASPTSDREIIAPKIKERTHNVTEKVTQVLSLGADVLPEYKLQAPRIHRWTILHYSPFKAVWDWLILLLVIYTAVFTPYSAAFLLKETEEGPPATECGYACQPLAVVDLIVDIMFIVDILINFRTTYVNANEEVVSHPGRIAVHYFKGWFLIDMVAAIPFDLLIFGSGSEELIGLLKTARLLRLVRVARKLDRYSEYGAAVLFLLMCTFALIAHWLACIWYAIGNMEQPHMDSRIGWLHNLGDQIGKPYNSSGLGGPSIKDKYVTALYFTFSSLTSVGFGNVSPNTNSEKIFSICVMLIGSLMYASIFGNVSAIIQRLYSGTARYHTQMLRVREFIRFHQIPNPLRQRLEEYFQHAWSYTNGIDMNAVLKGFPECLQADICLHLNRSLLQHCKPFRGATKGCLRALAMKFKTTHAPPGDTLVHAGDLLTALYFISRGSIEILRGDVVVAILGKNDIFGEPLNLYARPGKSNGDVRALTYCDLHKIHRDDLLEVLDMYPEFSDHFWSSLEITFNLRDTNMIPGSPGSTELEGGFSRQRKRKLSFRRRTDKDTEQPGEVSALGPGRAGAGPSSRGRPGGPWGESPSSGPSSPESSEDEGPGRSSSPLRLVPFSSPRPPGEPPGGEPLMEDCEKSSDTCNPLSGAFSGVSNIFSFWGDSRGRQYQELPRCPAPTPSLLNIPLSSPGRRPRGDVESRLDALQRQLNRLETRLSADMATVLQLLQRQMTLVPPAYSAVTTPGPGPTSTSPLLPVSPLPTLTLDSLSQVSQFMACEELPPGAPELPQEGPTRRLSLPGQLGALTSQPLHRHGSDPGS

Structure (SMILES)	logP [1]	further results
CN(C)C(=O)CNCCc1cccc(OCCC(C)(F)F)c1	1.1	
OCCC(F)CF (stereo not given)	-0.12	
CCCCOc1cccc(CCNCC(=O)N(C)C)c1 [EVENAMIDE]	1.8	
CN(C)C(=O)CNCCc1cccc(OCCCC(F)(F)F)c1.Cl		hepatocyte CLint [2]: 52 µL/min/1e6 cells; logD [3]: 1.9; solubility at 24 h [4]: 900 µM; microsomal CLint [5]: < 3 µL/min/mg; fraction unbound [6]: 0.47
CCCCc1c[nH]c2ccccc12	3.7	
OCCCF	-0.26	
CC[C@H](F)[C@H](C)O (racemic)	0.68	
CCCOc1ccc2[nH]ccc2c1	2.9	
CN(C)C(=O)CNCCc1cccc(OCCCC(F)(F)CF)c1.Cl		hepatocyte CLint [2]: 34 µL/min/1e6 cells; logD [3]: 1.6; solubility at 24 h [4]: 870 µM; microsomal CLint [5]: < 3 µL/min/mg; IC50 [7]: 15 µM; fraction unbound [6]: 0.47
CCCCOc1cccc(CCNCC(=O)N(C)C)c1.Cl		solubility at 24 h [4]: 782 µM; IC50 [7]: 9.4 µM
CC(F)(F)C(F)(F)CO	0.87	
OCCCC(F)C(F)F (stereo not given)	0.52	
OCC(F)(F)C(F)(F)C(F)(F)C(F)F	1.89	
OCCC(F)F	0.04	
OCC(F)(F)F [TRIFLUOROETHANOL]	0.36	
OCCC(F)(F)CC(F)(F)F	1.12	
CN(C)C(=O)CNCCc1cccc(OCCCCC(F)(F)F)c1.Cl		hepatocyte CLint [2]: 105 µL/min/1e6 cells; logD [3]: 2.3; solubility at 24 h [4]: > 1000 µM; microsomal CLint [5]: 10 µL/min/mg; IC50 [7]: 9.6 µM; fraction unbound [6]: 0.28
CCC(F)(F)CO	0.67	
CCCCCOc1cccc(CCNCC(=O)N(C)C)c1.Cl		solubility at 24 h [4]: 779 µM; IC50 [7]: 1.8 µM
OCCCCF	0.09	
OCCC(F)(F)CF	0.27	

Structure (SMILES)	logP [1]	further results
CC[C@@H](F)[C@H](C)O (racemic)	0.68	
CCC(F)CCO (stereo not given)	0.75	
CCOC(=O)[C@@H]1CCCN1C(C)=O	0	
CCCC(O)CF (stereo not given)	0.74	
CCCC(O)C(F)F (stereo not given)	1.14	
OCC(F)(F)CC(F)(F)F	1.04	
OCCCC(F)(F)CF	0.58	
FCCCOc1ccc2[nH]ccc2c1	2.5	
OCCCC(F)CF (stereo not given)	0.11	
FC(F)(F)CCOc1ccc2[nH]ccc2c1	2.8	
CN(C)C(=O)CNCCc1cccc(OCCCC(C)(F)F)c1.Cl		solubility at 24 h [4]: 1000 µM; microsomal CLint [5]: 7 µL/min/mg; IC50 [7]: 7.6 µM
CCCC(F)(F)CO	1.25	
OCCCC(F)F	0.29	
CC(O)CCCF (stereo not given)	0.42	
CC(=O)N1CCC[C@H]1C(=O)OCC(F)F	0.02	
CN(C)C(=O)CNCCc1cccc(OCC(F)(F)C(F)(F)C(F)(F)F)c1	2.5	
OCCC(F)CC(F)(F)F (stereo not given)	0.84	
OCCC(F)(F)C(F)F	0.66	
OCCC(F)(F)C(F)(F)C(F)(F)F	2.1	
OCCCC(F)C(F)(F)F (stereo not given)	1.22	

Second part, led by results:

logP [1]	Structure (SMILES)	further results
0.26	CCC(F)CO (stereo not given)	
1.53	OCC(F)(F)C(F)C(F)(F)F (stereo not given)	
2.7	FCC(F)[C@H](F)Cc1c[nH]c2ccccc12 (stereo not given in full)	
0.66	OCCCCC(F)F	
2.6	FC(F)CCOc1ccc2[nH]ccc2c1	
1.6	CN(C)C(=O)CNCCc1cccc(OCC(F)(F)C(C)(F)F)c1	
0.92	CCC(F)(F)CCO	
0.64	CC(O)CCC(F)F (stereo not given)	
0.29	OCCC(F)C(F)F (stereo not given)	
1.04	CCC(F)(F)C(C)O (stereo not given)	
2.7	CC(F)(F)COc1ccc2[nH]ccc2c1	
2.3	FCC(F)COc1ccc2[nH]ccc2c1 (stereo not given)	
2.8	CC(F)[C@H](F)CCc1c[nH]c2ccccc12 (stereo not given in full)	
-0.29	OCC(F)F	
0.6	OCC(F)CC(F)(F)F (stereo not given)	
0.34	CC(F)(F)CCO	
